This is a sample that favours compounds with a hit; in the whole collection about 2% have one here.
ARNT-TACC3 inh: disrupts binding between human ARNT and TACC3 | Q9Y6A5 | AlphaScreen His-ARNT PAS-B/GST-TACC3 binding, luminescence; TACC3 fragment carries E629A point mutation | inhibition, % at 9.99 µM | actives 0.66% (n = 390,000) | AID 623870;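 active means mean inhibition of replicates at least 50% and at least half of replicates each reaching 50%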;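 further: 0% = complete ARNT plus TACC3 wells and 100% = ARNT alone without TACC3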
SR-BI DiI-HDL act: SR-BI HDL lipid transfer activation | activation, % at 12.5 µM | actives 0.096% (n = 320,000) | CHO ldlA[mSR-BI] cells, DiI-HDL uptake fluorescence, 3 h; 100 = double the neutral-control signal | AID 504775;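 active means mean replicate activation of at least 60% and every replicate at or above 60%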;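 further: 0% = median plate neutral-control signal and 100% = twice that signal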
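Material: SR-BI-overexpressing, LDLR-lacking CHO cells | Dosing: Single compound concentration, delivered by pin transfer | Probe or stimulus: Labelled HDL, 10 µg/mL | Signal: Bottom-read cell fluorescence after medium removal, ex 550/em 595 nm | Schedule: 3 h, 37 °C | Evaluation: HDL uptake via cellular fluorescence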
SR-BI DiI inh: inhibitors of mouse SR-BI mediated HDL lipid uptake; Q61009; ldlA[mSR-BI] CHO cells, DiI-HDL uptake fluorescence, 3 h; inhibition, % at 12.5 µM; actives 0.96% (n = 320,000);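 active means mean replicate inhibition of at least 70% and a set share of replicates each scoring 70 or more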;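 further: 0% = median of neutral control wells and 100% = median of positive control wells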
sPLA2-III inh: Blocks human group III sPLA2 activity; Q9NZ20; AID 743126; inhibition, % at 12.2 µM; QFRET BODIPY PC-A2 liposome hydrolysis, fluorescence; actives 0.56% (n = 370,000);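 active means inhibition above mean plus 3 SD of compounds lying within the high and low control bounds, cut at about 19% in these data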;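 further: 0% = median of test compound wells and 100% = no enzyme DMSO wells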
Target sequence (Q9NZ20 whole entry, looked up): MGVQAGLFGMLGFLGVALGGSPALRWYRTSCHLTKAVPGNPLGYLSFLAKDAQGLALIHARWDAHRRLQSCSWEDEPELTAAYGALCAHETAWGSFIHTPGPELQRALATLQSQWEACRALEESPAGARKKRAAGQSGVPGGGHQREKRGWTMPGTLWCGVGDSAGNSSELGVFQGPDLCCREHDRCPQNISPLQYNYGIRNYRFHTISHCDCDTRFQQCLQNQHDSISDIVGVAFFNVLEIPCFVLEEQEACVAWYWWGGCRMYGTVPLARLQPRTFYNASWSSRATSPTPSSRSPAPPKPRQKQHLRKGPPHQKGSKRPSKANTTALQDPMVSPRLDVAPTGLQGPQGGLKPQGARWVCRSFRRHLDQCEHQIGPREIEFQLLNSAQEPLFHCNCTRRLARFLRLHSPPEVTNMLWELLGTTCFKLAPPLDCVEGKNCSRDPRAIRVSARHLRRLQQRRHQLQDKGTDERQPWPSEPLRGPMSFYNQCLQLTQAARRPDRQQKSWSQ
NSD2 inh: inhibitors of human histone methyltransferase NSD2; O96028; NSD2 peptide methylation, AlphaScreen, 120 min; inhibition, % at 12.5 µM; actives 0.54% (n = 310,000); in the data active means inhibition above about 50%
Xi reactivation: activators of X-chromosome reactivation in mouse fibroblasts; activation, % at 7.58 µM; AID 743238; XiGFP mouse fibroblasts, % GFP-positive cells imaging, 3 d; cells co-treated with 5-aza-dC sensitizer; scaled so ellipticine positive control = 100%; actives 0.055% (n = 360,000);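 active means mean normalized replicate activation at least 10% and every replicate at or above 10%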;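 further: 0% = median of on-plate neutral control wells and 100% = ellipticine 6 µM median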
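System: 68-5-11 XiGFP fibroblast line | Buffer or medium: DMEM containing 5-aza-dC | Compound: Single point | Times: Compounds 3 days, fix/stain 15 min at room temperature | Benchmarks: Positive control ellipticine, 6 µM final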
AlphaScreen art: interferes with AlphaScreen signal, flagging NSD2 false positives | shares compounds with NSD2 inh | AlphaScreen artifact counterscreen, preloaded methylated H4 peptide | AC35, µM (doses to about 10 µM), inactives show at the top dose activity change, negative = signal loss | actives 9.4% (n = 1,500); call rule not given here
Numbers without * were called inactive.

How did Cc1[nH]c(=S)c(C#N)c2c1CCCC2 do in these assays?
SR-BI DiI-HDL act: -28; SR-BI DiI inh: 28; sPLA2-III inh: -1; NSD2 inh: -2; Xi reactivation: 0

What do the screens show for `C=CCCC1CN(Cc2ccc(OC)cc2)S(=O)(=O)c2c(Oc3ccc(C)cc3)cccc2O1` (configuration not stated)?
sPLA2-III inh: -2; Xi reactivation: 0

Results for COc1cc2c3c(c1)/C(=C1/SC(NC(C)=O)=NC1=O)C(=O)N3C(C)(C)C=C2C ?
ARNT-TACC3 inh: 5; SR-BI DiI-HDL act: -20; SR-BI DiI inh: 20; sPLA2-III inh: 9; NSD2 inh: -2

Results for Cc1ccc(Cn2c(SCC(=O)NCC3CCCO3)nc3c2c(=O)n(C)c(=O)n3C)cc1 (configuration not stated) ?
ARNT-TACC3 inh: -3; SR-BI DiI-HDL act: 5; SR-BI DiI inh: -5; sPLA2-III inh: 6; NSD2 inh: 51*; Xi reactivation: 0; AlphaScreen art: 2%

Results for O=C(C[n+]1ccccc1)N/N=C/c1ccccc1F ?
SR-BI DiI-HDL act: 30; SR-BI DiI inh: -30; sPLA2-III inh: 0; NSD2 inh: -1; Xi reactivation: 0

What do the screens show for `CCN(CC)CCCNc1cc(C)nc2cc(-c3cccs3)nn12`?
ARNT-TACC3 inh: -2; SR-BI DiI-HDL act: 7; SR-BI DiI inh: -7; sPLA2-III inh: 3; NSD2 inh: 62*; Xi reactivation: 0; AlphaScreen art: 1%

How did CNC(=O)c1ccc(-c2cc(C(F)(F)F)nn2C)s1 do in these assays?
sPLA2-III inh: 1; NSD2 inh: 60*; Xi reactivation: 0; AlphaScreen art: -2%

How did CCOC(=O)C(Cc1ccccc1)NC(=O)CNC(C)=O (configuration not stated) do in these assays?
ARNT-TACC3 inh: -1; SR-BI DiI-HDL act: -3; SR-BI DiI inh: 3; sPLA2-III inh: 3; NSD2 inh: -9

What do the screens show for `CC(C)=C1Cc2ccccc2C1=O`?
ARNT-TACC3 inh: -13; SR-BI DiI-HDL act: 12; SR-BI DiI inh: -12; sPLA2-III inh: 8; Xi reactivation: 0

Results for COC(=O)c1cn(C(=O)OC)c2ccccc12 ?
ARNT-TACC3 inh: -15; SR-BI DiI-HDL act: -1; SR-BI DiI inh: 1; sPLA2-III inh: 7; NSD2 inh: -1

How did NC(=O)C1Cc2ccccc2CN1S(=O)(=O)c1ccc(Cl)s1 (configuration not stated) do in these assays?
ARNT-TACC3 inh: -3; SR-BI DiI-HDL act: 2; SR-BI DiI inh: -2; sPLA2-III inh: -4; NSD2 inh: 89*; Xi reactivation: 0; AlphaScreen art: -3%

What do the screens show for `CCN(CC)C(=O)COC(=O)C1=NN(c2cc(C)ccc2C)C(=O)CC1`?
ARNT-TACC3 inh: -4; SR-BI DiI-HDL act: 20; SR-BI DiI inh: -20; sPLA2-III inh: 7; NSD2 inh: 59*; Xi reactivation: 0; AlphaScreen art: -5%

Results for Oc1c(CN2CCOCC2)cc(CN2CCOCC2)cc1CN1CCOCC1 ?
ARNT-TACC3 inh: -3; SR-BI DiI-HDL act: 4; SR-BI DiI inh: -4; sPLA2-III inh: 17; NSD2 inh: -1; Xi reactivation: 0

Results for CCN(C(=S)Nc1cccnc1)c1cccc2ccccc12 ?
ARNT-TACC3 inh: 51*; SR-BI DiI-HDL act: -10; SR-BI DiI inh: 10; sPLA2-III inh: 0; NSD2 inh: 100*; Xi reactivation: 0; AlphaScreen art: -6%

Results for COCCNC(=O)Cc1c(C)c2c(cc(C)c3c(C)coc32)oc1=O ?
ARNT-TACC3 inh: 0; sPLA2-III inh: 17; NSD2 inh: 51*; Xi reactivation: 0; AlphaScreen art: 3%

Screens as filed in PubChem.
